According to ChEMBL document CHEMBL1158554, “3,5-Diaryl-1H-pyrazole as a molecular scaffold for the synthesis of apoptosis-inducing agents” (2010):
The source made the active and inactive calls. The calls are words filed in the database; no cut-off is given here.

Columns and labels:
OVCAR [1] = assay: Growth inhibition of human OVCAR cells after 48 hrs by MTT assay; type: functional
Outline: (§1)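 Cells seeded 3000/well (OVCA, SW620, H460) or 5000/well (AGS), grown 24 h, then exposed to serial dilutions (DMSO stock) for 48 h at 37 °C, 5% CO2. MTT (2 mg/ml in PBS) added for 2 h; formazan dissolved in DMSO and read at 570 nm. Inhibition = (1 − At/Ac)×100 vs vehicle; GI50 interpolated from dose–response curves; four to six separate experiments, mean ± SEM.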

AGS [2] = assay: Growth inhibition of human AGS cells after 48 hrs by MTT assay; type: functional; outline: as §1
NCI-H460 [3] = assay: Growth inhibition of human H460 cells at 40 uM after 48 hrs by MTT assay; type: functional, cell-based
Outline: (§2)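 MTT growth inhibition at the top tested concentration of 40 uM, 48 h exposure, cells seeded as for GI50 (3000/well OVCA, SW620, H460; 5000/well AGS).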

SW-620 [4] = assay: Growth inhibition of human SW620 cells after 48 hrs by MTT assay; type: functional; conditions: SW-620, 48 h; outline: as §1
AGS [5] = assay: Growth inhibition of human AGS cells at 40 uM after 48 hrs by MTT assay; type: functional, cell-based; outline: as §2
SW-620 [6] = assay: Growth inhibition of human SW620 cells at 40 uM after 48 hrs by MTT assay; type: functional, cell-based; outline: as §2
NCI-H460 [7] = assay: Growth inhibition of human H460 cells after 48 hrs by MTT assay; type: functional; conditions: NCI-H460, 48 h; outline: as §1
OVCAR [8] = assay: Growth inhibition of human OVCAR cells at 40 uM after 48 hrs by MTT assay; type: functional, cell-based; outline: as §2
OVCAR [9] = assay: Induction of apoptosis in human OVCAR cells assessed as increase in cleaved caspase-3 level at 1.2 to 5 uM after 16 hrs by Western blot analysis; type: functional, cell-based
Outline: (§3)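 OVCA cells treated 16 h (vehicle 1% DMSO), washed in PBS, lysed; 50 ug protein run on 15% SDS-PAGE, transferred to nitrocellulose, blocked overnight at 4 °C in TBST/5% milk. Probed with anti-PARP (1:500), anti-cleaved caspase-3, anti-cleaved caspase-9, anti-phospho-Akt, anti-Akt, anti-beta-actin (1:1000), then secondary IgG 1:10,000 for 1 h at room temperature; ECL detection. Total Akt used as reference for phospho-Akt.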

[10] = biological target: RAC-alpha serine/threonine-protein kinase (Homo sapiens) (UniProt P31749); assay: Inhibition of Akt phosphorylation in human OVCAR cells at 1.2 to 5 uM after 16 hrs by Western blot analysis; type: cell-based; outline: as §3
OVCAR [11] = assay: Cell cycle arrest in human OVCAR cells assessed as accumulation at sub-G1 phase at 2.5 uM after 24 hrs by propidium iodide staining-based FACS analysis; type: functional
Outline: (§4)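 OVCA cells given 0.5% DMSO or compound for 24 h, harvested, PBS-rinsed, fixed in 80% ethanol and held at −20 °C until analysis. Propidium iodide DNA staining and flow cytometry; apoptotic nuclei scored as the subdiploid (sub-G1) peak, given as percent of the whole population. Untreated cells served as blank.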

OVCAR [12] = assay: Cell cycle arrest in human OVCAR cells assessed as accumulation at sub-G1 phase at 1.2 uM after 24 hrs by propidium iodide staining-based FACS analysis; type: functional; outline: as §4
OVCAR [13] = assay: Induction of apoptosis in human OVCAR cells assessed as increase in cleaved caspase-9 level at 1.2 to 5 uM after 16 hrs by Western blot analysis; type: functional, cell-based; outline: as §3
OVCAR [14] = assay: Induction of apoptosis in human OVCAR cells assessed as PARP cleavage at 1.2 to 5 uM after 16 hrs by Western blot analysis; type: functional, cell-based; outline: as §3
OVCAR [15] = assay: Cell cycle arrest in human OVCAR cells assessed as accumulation at sub-G1 phase at 5 uM after 24 hrs by propidium iodide staining-based FACS analysis; type: functional; outline: as §4

RAC-alpha serine/threonine-protein kinase (Homo sapiens), sequence (P31749 whole entry): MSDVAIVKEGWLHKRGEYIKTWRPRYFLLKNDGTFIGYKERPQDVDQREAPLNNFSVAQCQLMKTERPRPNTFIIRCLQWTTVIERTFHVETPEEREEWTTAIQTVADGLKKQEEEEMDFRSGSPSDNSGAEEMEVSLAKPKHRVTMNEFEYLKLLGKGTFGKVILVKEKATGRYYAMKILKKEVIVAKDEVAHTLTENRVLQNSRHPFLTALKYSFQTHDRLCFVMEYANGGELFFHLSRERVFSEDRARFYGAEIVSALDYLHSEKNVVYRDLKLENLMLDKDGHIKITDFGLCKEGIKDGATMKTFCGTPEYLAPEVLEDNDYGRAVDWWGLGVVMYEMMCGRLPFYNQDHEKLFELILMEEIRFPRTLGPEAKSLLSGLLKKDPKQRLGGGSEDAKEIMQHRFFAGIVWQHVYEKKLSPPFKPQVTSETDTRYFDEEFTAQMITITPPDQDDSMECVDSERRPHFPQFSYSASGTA

Structure (SMILES) | GI50 (OVCAR [1]) | GI50 (AGS [2]) | growth inhibition (GI) (NCI-H460 [3]) | GI50 (SW-620 [4]) | growth inhibition (GI) (AGS [5]) | growth inhibition (GI) (SW-620 [6]) | GI50 (NCI-H460 [7]) | further results
COc1ccc(-c2cc(-c3ccc(C(F)(F)F)cc3)n[nH]2)cc1 | 22.8 µM | 14.8 µM | inactive | 11.2 µM | – | – | – | –
Nc1ccc(-c2cc(-c3ccc(C(F)(F)F)cc3)n[nH]2)cc1 | 18.6 µM | – | – | – | inactive | inactive | 21.5 µM | –
O=[N+]([O-])c1cccc(-c2cc(-c3ccccc3)n[nH]2)c1 | 5.8 µM | 11.4 µM | – | – | – | inactive | 6.1 µM | –
COc1ccc(-c2cc(-c3ccc(Cl)cc3)n[nH]2)cc1 | 12.8 µM | – | – | – | inactive | inactive | 11.6 µM | –
Nc1ccc(-c2cc(-c3ccccc3-c3ccccc3)n[nH]2)cc1 | 17.9 µM | 8.4 µM | – | – | – | inactive | 8.2 µM | –
COc1ccccc1-c1cc(-c2ccc(N)cc2)[nH]n1 | – | – | inactive | 21.1 µM | inactive | – | – | growth inhibition (GI) (OVCAR [8]): inactive
COc1cccc(-c2cc(-c3ccc(N)cc3)[nH]n2)c1 | – | – | inactive | – | inactive | inactive | – | growth inhibition (GI) (OVCAR [8]): inactive
Nc1ccc(-c2cc(-c3ccccc3)n[nH]2)cc1 | – | – | – | 25.4 µM | inactive | – | 26.7 µM | growth inhibition (GI) (OVCAR [8]): inactive
COc1ccc(-c2cc(-c3ccc(N)cc3)[nH]n2)cc1 | – | – | inactive | – | inactive | inactive | – | growth inhibition (GI) (OVCAR [8]): inactive
COc1ccccc1-c1cc(-c2ccccc2-c2ccccc2)n[nH]1 | 14.2 µM | – | – | – | inactive | inactive | 9.1 µM | –
O=[N+]([O-])c1ccc(-c2cc(-c3ccc(Br)cc3)n[nH]2)cc1 | 17.5 µM | 14.6 µM | inactive | 28.6 µM | – | – | – | –
COc1ccc(-c2cc(-c3ccc4ccccc4c3)n[nH]2)cc1 | 17.5 µM | 19 µM | – | 26.9 µM | – | – | 13.2 µM | –
O=[N+]([O-])c1ccc(-c2cc(-c3ccccc3)n[nH]2)cc1 | 7.2 µM | – | – | – | inactive | inactive | 10.2 µM | –
O=[N+]([O-])c1ccc(-c2cc(-c3ccc(Cl)cc3)n[nH]2)cc1 | – | 24.1 µM | – | 12.2 µM | – | – | 20.7 µM | growth inhibition (GI) (OVCAR [8]): inactive
Oc1ccc(-c2cc(-c3ccc(C(F)(F)F)cc3)n[nH]2)cc1 | 9.2 µM | 9.8 µM | – | 19.6 µM | – | – | 20.1 µM | –
FC(F)(F)c1ccc(-c2cc(-c3ccccc3-c3ccccc3)n[nH]2)cc1 | 2.75 µM | 6.9 µM | inactive | – | – | inactive | – | Activity (OVCAR [9]): Active; inhibition [10]: Active; Activity (OVCAR [11]): 15.75%; Activity (OVCAR [12]): 11.43%; Activity (OVCAR [13]): Active; Activity (OVCAR [14]): Active; Activity (OVCAR [15]): 23.51%
COc1ccc(-c2cc(-c3ccc([N+](=O)[O-])cc3)[nH]n2)cc1 | 27.3 µM | – | – | 14.3 µM | inactive | – | 18.3 µM | –

Structure (SMILES) | GI50 (OVCAR [1]) | GI50 (AGS [2]) | growth inhibition (GI) (NCI-H460 [3]) | GI50 (SW-620 [4]) | growth inhibition (GI) (AGS [5]) | growth inhibition (GI) (SW-620 [6]) | GI50 (NCI-H460 [7]) | further results
Oc1ccc(-c2cc(-c3ccccc3-c3ccccc3)n[nH]2)cc1 | 6.2 µM | 9.2 µM | – | 25.9 µM | – | – | 6.9 µM | –
O=[N+]([O-])c1ccc(-c2cc(-c3ccc4c(c3)OCO4)n[nH]2)cc1 | 10.8 µM | 13.1 µM | – | 23.5 µM | – | – | 8.9 µM | –
COc1cccc(-c2cc(-c3ccc([N+](=O)[O-])cc3)[nH]n2)c1 | 19.1 µM | – | – | – | inactive | inactive | 11.2 µM | –
COc1ccc(-c2cc(-c3ccc(Br)cc3)n[nH]2)cc1 | 20.7 µM | – | – | – | inactive | inactive | 27.1 µM | –
COc1ccc(-c2cc(-c3ccccc3)n[nH]2)cc1 | 9.9 µM | 11.3 µM | – | 27.2 µM | – | – | 10.4 µM | –
COc1ccc(-c2cc(-c3ccc([N+](=O)[O-])cc3)[nH]n2)cc1OC | 28.9 µM | – | – | 26.4 µM | inactive | – | 17.9 µM | –
COc1ccc(-c2cc(-c3ccc(N)cc3)[nH]n2)cc1OC | – | – | inactive | – | inactive | inactive | – | growth inhibition (GI) (OVCAR [8]): inactive
CN(C)c1ccc(-c2cc(-c3ccc(C(F)(F)F)cc3)n[nH]2)cc1 | – | – | inactive | – | inactive | inactive | – | –
COc1cccc(-c2cc(-c3ccccc3-c3ccccc3)n[nH]2)c1 | 5.8 µM | 7.5 µM | – | – | – | inactive | 8.7 µM | –
COc1ccc(-c2cc(-c3ccccc3-c3ccccc3)n[nH]2)cc1 | 0.67 µM | 0.79 µM | – | 0.89 µM | – | – | 0.73 µM | Activity (OVCAR [9]): Active; inhibition [10]: Active; Activity (OVCAR [11]): 20.53%; Activity (OVCAR [12]): 14.97%; Activity (OVCAR [13]): Active; Activity (OVCAR [14]): Active; Activity (OVCAR [15]): 32.05%
Oc1ccccc1-c1cc(-c2ccccc2-c2ccccc2)n[nH]1 | 5.8 µM | 7.5 µM | – | 10.6 µM | – | – | 4.6 µM | –
COc1ccccc1-c1cc(-c2ccc([N+](=O)[O-])cc2)[nH]n1 | 11.7 µM | – | – | – | inactive | inactive | 20.5 µM | –
O=[N+]([O-])c1ccc(-c2cc(-c3ccccc3-c3ccccc3)n[nH]2)cc1 | 3.4 µM | 1.2 µM | – | 12.2 µM | – | – | 2.7 µM | –
COc1ccc(-c2cc(-c3ccc(F)cc3)n[nH]2)cc1 | 14 µM | – | inactive | – | inactive | inactive | – | –
O=[N+]([O-])c1ccc(-c2cc(-c3ccc(F)cc3)n[nH]2)cc1 | – | 18.3 µM | inactive | 18.1 µM | – | – | – | growth inhibition (GI) (OVCAR [8]): inactive
O=[N+]([O-])c1ccc(-c2cc(-c3ccc(C(F)(F)F)cc3)n[nH]2)cc1 | – | – | inactive | – | inactive | – | – | growth inhibition (GI) (OVCAR [8]): inactive
